In brackets after ≈: the same amount, converted by molar mass. Like-named read-outs stand apart in the source and are kept apart here.
Key:
[1] = tested on: E. coli BW25113; assay: MIC, microbroth dilution in Mueller-Hinton broth; assay type: cell-based, Escherichia coli; conditions: for MIC EC MH+BP/CCCP / MIC EC +: E. coli BW25113; for MIC EC MH+BP/CCCP: MH broth with 30 µg/ml 2,2′-bipyridyl and 50 µg/ml CCCP; for MIC EC +: with clavulanic acid (6µg/ml); for MIC: Escherichia coli, BW25113, read-out: MIC EC, E. coli BW25113, Mueller-Hinton broth (Table 2)
[2] = tested on: B. anthracis sterne; assay: microbe, parasite or virus in culture; assay type: cell-based; conditions: Bacillus anthracis, read-out: MIC BA
[3] = tested on: E. faecalis ATCC33186; assay: MIC, microbroth dilution in Mueller-Hinton broth; assay type: cell-based; conditions: Enterococcus faecalis, ATCC33186, read-out: MIC EF
Summary of the method: (§1)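 CLSI broth microdilution in cation-adjusted Mueller-Hinton broth. Inocula were grown from MH agar colonies in MH broth, with a final inoculum of 10^5 CFU/ml. Test compound final range was 200–0.2 µg/ml, incubated 37°C for 18–20 h. MIC was the lowest concentration preventing visible growth. Runs were at least duplicate, and the mean MIC was reported.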

[4] = tested on: S. pneumoniae R6; assay: MIC, microbroth dilution in Mueller-Hinton broth; assay type: cell-based; conditions: Streptococcus pneumoniae, R6, read-out: MIC SP
Summary of the method: as §1

[5] = tested on: P. vulgaris ATCC 33420; assay: MIC, microbroth dilution in Mueller-Hinton broth; assay type: cell-based; conditions: Proteus vulgaris, ATCC33420, read-out: MIC PV
[6] = tested on: P. aeruginosa PA01; assay: MIC, microbroth dilution in Mueller-Hinton broth; assay type: cell-based, Pseudomonas aeruginosa; conditions: for MIC PA MH+BP/CCCP / MIC PA +: P. aeruginosa PA01; for MIC PA MH+BP/CCCP: MH broth with 30 µg/ml 2,2′-bipyridyl and 50 µg/ml CCCP; for MIC PA +: with clavulanic acid (6µg/ml); for MIC: Pseudomonas aeruginosa
[7] = tested on: S. aureus -ATCC29213 (MSSA); assay: MIC, microbroth dilution in Mueller-Hinton broth; assay type: cell-based; conditions: Staphylococcus aureus, read-out: MIC MSSA
Summary of the method: as §1

[8] = tested on: B. subtilis ATCC23857; assay: MIC, microbroth dilution in Mueller-Hinton broth; assay type: cell-based; conditions: Bacillus subtilis, ATCC23857, read-out: MIC BS
Summary of the method: as §1

[9] = tested on: S. pyogenes ATCC700294; assay: MIC, microbroth dilution in Mueller-Hinton broth; assay type: cell-based; conditions: Streptococcus pyogenes, ATCC700294, read-out: MIC SPy
Summary of the method: as §1

[10] = tested on: P. mirabilis ATCC 25933; assay: MIC, microbroth dilution in Mueller-Hinton broth; assay type: cell-based; conditions: Proteus mirabilis, ATCC25933, read-out: MIC PM
[11] = tested on: E. coli BW25113 ΔtolC derivative JW5503-1; assay: MIC, microbroth dilution in Mueller-Hinton broth; assay type: cell-based, Escherichia coli; conditions: for MIC: Escherichia coli
[12] = tested on: E. coli BW25113 ΔampC derivative JW4111-2; assay type: cell-based, Escherichia coli; conditions: for MIC: Escherichia coli, BW25113, read-out: MIC ECΔampC −
[13] = tested on: S. aureus NRS 70 (MRSA); assay: MIC, microbroth dilution in Mueller-Hinton broth; assay type: cell-based; conditions: Staphylococcus aureus, MRSA|NRS70, read-out: MIC MRSA
Summary of the method: as §1

[14] = tested on: E. coli ATCC 35218 (Low-level TEM-1); assay: MIC with and without clavulanic acid; assay type: cell-based; conditions: with clavulanic acid (6 µg/ml)
Summary of the method: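 Mueller-Hinton broth microdilution per CLSI, run in parallel without and with the β-lactamase inhibitor clavulanic acid (6 µg/ml). MH-broth-grown inoculum was at 10^5 CFU/ml final, with test compound at 200–0.2 µg/ml final. Incubation was 37°C, 18–20 h, and the visible-growth endpoint was read. At least duplicate determinations; the mean MIC was reported.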

[15] = BW25113, read-out: MIC ECΔtolC MH
[16] = BW25113, read-out: MIC ECΔtolC MH+BP

| SMILES | MIC EC MH+BP/CCCP [1] [µg/mL] | MIC EC + [1] [µg/mL] | MIC [1] [µg/mL] | MIC [2] [µg/mL] | MIC [3] [µg/mL] | MIC [4] [µg/mL] | MIC [5] [µg/mL] | MIC PA MH+BP/CCCP [6] [µg/mL] | MIC PA + [6] [µg/mL] | MIC ([6]; PA01, read-out: MIC PA) [µg/mL] | MIC ([6]; PA01, read-out: MIC PA MH) [µg/mL] | MIC ([6]; PA01, read-out: MIC PA MH+BP) [µg/mL] | MIC ([6]; PA01, read-out: MIC PA MH+CCCP) [µg/mL] | MIC [7] [µg/mL] | MIC [8] [µg/mL] | MIC [9] [µg/mL] | MIC [10] [µg/mL] | MIC [11, 16] [µg/mL] | MIC ECΔtolC MH+BP/CCCP [11] [µg/mL] | MIC ECΔtolC MH+CCCP [11] [µg/mL] | other results |
| --- | --- | --- | --- | --- | --- | --- | --- | --- | --- | --- | --- | --- | --- | --- | --- | --- | --- | --- | --- | --- | --- |
| CC1(C)SC2C(NC(=O)C(NC(=O)C3=C(O)C4(CC4)NC3=O)c3ccccc3)C(=O)N2C1C(=O)O (centres unmarked) [Compound 2833] | 6.25 (≈ 12.5 µM) | 12.5 | 100 (≈ 200 µM) | 1.56 (≈ 3.12 µM) | 12.5 (≈ 25 µM) | < 0.2 | 100 (≈ 200 µM) | 12.5 (≈ 25 µM) | 6.25 | 25 (≈ 49.9 µM) | 25 (≈ 49.9 µM) | 25 (≈ 49.9 µM) | 12.5 (≈ 25 µM) | < 0.2 | 0.39 (≈ 0.779 µM) | 0.78 (≈ 1.56 µM) | 6.25 (≈ 12.5 µM) | 1.56 (≈ 3.12 µM) | 0.78 (≈ 1.56 µM) | 1.56 (≈ 3.12 µM) | MIC ([11]; BW25113, read-out: MIC ECΔtolC): 3.13 µg/mL (≈ 6.25 µM); MIC [11, 15]: 3.13 µg/mL (≈ 6.25 µM); MIC [12]: 12.5 µg/mL (≈ 25 µM); MIC ECΔampC + [12]: 6.25 µg/mL; MIC [13]: 25 µg/mL (≈ 49.9 µM) |
| CC1NC(=O)C(C(=O)NC(C(=O)NC2C(=O)N3C2SC(C)(C)C3C(=O)O)c2ccccc2)=C1O (centres unmarked) [Compound 2746] | 12.5 (≈ 25.6 µM) | 50 | 200 (≈ 409 µM) | 1.56 (≈ 3.19 µM) | 25 (≈ 51.2 µM) | 0.39 (≈ 0.798 µM) | 100 (≈ 205 µM) | 12.5 (≈ 25.6 µM) | 25 | 50 (≈ 102 µM) | 50 (≈ 102 µM) | 50 (≈ 102 µM) | 12.5 (≈ 25.6 µM) | 1.56 (≈ 3.19 µM) | 3.13 (≈ 6.41 µM) | 0.39 (≈ 0.798 µM) | 3.13 (≈ 6.41 µM) | 6.25 (≈ 12.8 µM) | 1.56 (≈ 3.19 µM) | 3.13 (≈ 6.41 µM) | MIC ([6]; PA01, read-out: MIC PA −): 50 µg/mL (≈ 102 µM); MIC [12]: 50 µg/mL (≈ 102 µM); MIC ECΔampC + [12]: 25 µg/mL; MIC [13]: 50 µg/mL (≈ 102 µM) |
| CC1(C)SC2C(NC(=O)C(NC(=O)C3=C(O)C(Cc4ccc(F)cc4)NC3=O)c3ccccc3)C(=O)N2C1C(=O)O (centres unmarked) [Compound 2782] | 3.13 (≈ 5.37 µM) | 3.13 | 25 (≈ 42.9 µM) | 3.13 (≈ 5.37 µM) | 6.25 (≈ 10.7 µM) | 0.39 (≈ 0.669 µM) | 12.5 (≈ 21.5 µM) | 12.5 (≈ 21.5 µM) | 12.5 | 25 (≈ 42.9 µM) | 25 (≈ 42.9 µM) | 25 (≈ 42.9 µM) | 12.5 (≈ 21.5 µM) | 0.39 (≈ 0.669 µM) | 1.56 (≈ 2.68 µM) | 0.78 (≈ 1.34 µM) | 12.5 (≈ 21.5 µM) | 3.13 (≈ 5.37 µM) | 1.56 (≈ 2.68 µM) | 1.56 (≈ 2.68 µM) | MIC ATCC 35218 (Low-level TEM-1) + CLV [14]: 25 µg/mL; MIC ([11]; BW25113, read-out: MIC ECΔtolC): 1.56 µg/mL (≈ 2.68 µM); MIC [11, 15]: 1.56 µg/mL (≈ 2.68 µM); MIC [12]: 6.25 µg/mL (≈ 10.7 µM); MIC ECΔampC + [12]: 3.13 µg/mL; MIC [13]: 12.5 µg/mL (≈ 21.5 µM) |
| CC1(C)SC2C(NC(=O)C(NC(=O)C3=C(O)C(c4ccccc4)NC3=O)c3ccccc3)C(=O)N2C1C(=O)O (centres unmarked) [Compound 2745] | 12.5 (≈ 22.7 µM) | 12.5 | 100 (≈ 182 µM) | 6.25 (≈ 11.4 µM) | 12.5 (≈ 22.7 µM) | 0.39 (≈ 0.708 µM) | 12.5 (≈ 22.7 µM) | 12.5 (≈ 22.7 µM) | 25 | 25 (≈ 45.4 µM) | 25 (≈ 45.4 µM) | 50 (≈ 90.8 µM) | 12.5 (≈ 22.7 µM) | 0.78 (≈ 1.42 µM) | 3.13 (≈ 5.68 µM) | 0.78 (≈ 1.42 µM) | 3.13 (≈ 5.68 µM) | 1.56 (≈ 2.83 µM) | 0.78 (≈ 1.42 µM) | 1.56 (≈ 2.83 µM) | MIC ([6]; PA01, read-out: MIC PA −): 25 µg/mL (≈ 45.4 µM); MIC ([11]; BW25113, read-out: MIC ECΔtolC): 3.13 µg/mL (≈ 5.68 µM); MIC [11, 15]: 3.13 µg/mL (≈ 5.68 µM); MIC [12]: 6.25 µg/mL (≈ 11.4 µM); MIC ECΔampC + [12]: 6.25 µg/mL; MIC [13]: 25 µg/mL (≈ 45.4 µM) |

Source: PMC5116011 (The Journal of antibiotics, 2016)
